# Measurements published in ChEMBL document CHEMBL1944532, “Synthesis and evaluation of anticancer activity of some novel 6-aryl-2-(p-sulfamylphenyl)-pyridazin-3(2H)-ones” (Eur J Med Chem, 2012).
# Activity calls are given as the source filed them. The rule behind the calls is not given here.
# Key:
# UACC-62 = experiment: Cytotoxicity against human UACC62 cells after 48 hrs by SRB assay; assay type: functional; details: UACC-62, 48 h
# In short: (§1)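 NCI 60-cell-line five-dose screen. Cells were grown in 1640 medium with 5% fetal calf serum and 2 mM L-glutamine, with inoculum density set by cell line, and pre-incubated 24 h. Compound in DMSO was added at 10^-4 to 10^-8 M (10-fold steps) with 48 h continuous exposure. Growth was read by SRB protein assay, and GI50, TGI and LC50 were derived from dose-response.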
# NCI-H322M [1] = experiment: Cytotoxicity against human NCI-H322M cells assessed as cell growth at 10 uM after 48 hrs by SRB assay; assay type: functional; details: read-out: Activity
# In short: (§2)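 NCI primary single-dose screen at 10^-5 M against the full panel of about 60 human tumor cell lines. Cells were in RPMI-1640 with 5% fetal calf serum and 2 mM L-glutamine and preincubated 24 h. Compound was given in DMSO with 48 h exposure. Growth was estimated by sulforhodamine B protein assay.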
# T47D [2] = experiment: Cytotoxicity against human T47D cells after 48 hrs by SRB assay; assay type: functional; in short: as §1
# T47D [3] = experiment: Cytotoxicity against human T47D cells assessed as cell growth at 10 uM after 48 hrs by SRB assay; assay type: functional; details: read-out: Activity
# In short: (§3)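 NCI primary one-dose screen at 10^-5 M against the full panel of about 60 human tumour cell lines, run to the NCI Drug Evaluation Branch protocol.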
# DU-145 = experiment: Cytotoxicity against human DU145 cells after 48 hrs by SRB assay; assay type: functional; details: DU-145, 48 h
# In short: (§4)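 NCI ~60-line panel in RPMI-1640 with 5% fetal calf serum and 2 mM L-glutamine, pre-incubated 24 h. Compound in DMSO tested at five 10-fold concentrations (10^-4 to 10^-8 M) with 48 h continuous exposure. Growth measured by sulforhodamine B protein assay. GI50 (50% net growth inhibition), TGI (total inhibition) and LC50 (50% net cell death) derived from dose-response.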
# HOP-62 = experiment: Cytotoxicity against human HOP62 cells after 48 hrs by SRB assay; assay type: functional; details: HOP-62, 48 h; in short: as §4
# SF-268 = experiment: Cytotoxicity against human SF268 cells after 48 hrs by SRB assay; assay type: functional; details: SF-268, 48 h
# In short: (§5)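 NCI five-dose screen on the ~60-line human tumor panel. Cells grown in RPMI-1640 with 5% fetal calf serum and 2 mM L-glutamine, seeded at line-dependent density and preincubated 24 h. Compound added from DMSO at 10-fold dilutions from 10^-4 to 10^-8 M, continuous exposure 48 h. Growth read by sulforhodamine B protein stain. GI50, TGI and LC50 derived per line.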
# HT-29 = experiment: Cytotoxicity against human HT-29 cells assessed as cell growth at 10 uM after 48 hrs by SRB assay; assay type: functional; details: HT-29, 48 h, read-out: Activity
# In short: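 NCI primary single-dose screen at 10^-5 M against the ~60 human tumour cell line panel. Cells grown in RPMI-1640 with 5% fetal calf serum and 2 mM L-glutamine and pre-incubated 24 h before compound addition. Compound added from DMSO solution with 48 h exposure. Growth read by sulforhodamine B protein staining.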
# SF-539 [4] = experiment: Cytotoxicity against human SF539 cells after 48 hrs by SRB assay; assay type: functional; details: SF-539, 48 h; in short: as §5
# NCI-H23 = experiment: Antitumor activity against human NCI-H23 cells implanted in mouse dosed qd for 4 days by formazan dye-based hollow fiber assay; assay type: functional, organism-based
# In short: (§6)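 Cells grown inside polyvinylidene fluoride hollow fibers; each line implanted into both intraperitoneal and subcutaneous compartments in mice. Compound given ip at two doses on a QD x 4 schedule. Fibers then recovered and viable cell mass measured by formazan dye conversion. Scored 2 per dose giving ≥50% reduction in viable cell mass (%T/C 50).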
# HCC 2998 = experiment: Cytotoxicity against human HCC2998 cells after 48 hrs by SRB assay; assay type: functional; details: HCC 2998, 48 h; in short: as §4
# SK-OV-3 = experiment: Cytotoxicity against human SKOV3 cells assessed as cell growth at 10 uM after 48 hrs by SRB assay; assay type: functional; details: SK-OV-3, 48 h, read-out: Activity; in short: as §3
# SNB-19 = experiment: Cytotoxicity against human SNB19 cells after 48 hrs by SRB assay; assay type: functional; details: SNB-19, 48 h; in short: as §1
# SF-539 [5] = experiment: Cytotoxicity against human SF539 cells assessed as cell growth at 10 uM after 48 hrs by SRB assay; assay type: functional; details: SF-539, 48 h, read-out: Activity; in short: as §2
# [6] = Toxicity in ip dosed athymic nude mouse assessed as lethality after 2 weeks; assay type: organism-based; details: in vivo
# In short: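 Maximum tolerated dose determination in athymic nude mice. Single ip injection of 400, 200 or 100 mg/kg, one mouse per dose. Compound solubilized in DMSO. Feed and water ad libitum. Mice observed 2 weeks for body weight loss, lethality and other toxicity signs; sacrificed if weight loss exceeds 20%.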
# NCI-H322M [7] = experiment: Cytotoxicity against human NCI-H322M cells after 48 hrs by SRB assay; assay type: functional; in short: as §5
# SF-295 = experiment: Cytotoxicity against human SF295 cells after 48 hrs by SRB assay; assay type: functional; details: SF-295, 48 h; in short: as §5
# MOLT-4 = experiment: Cytotoxicity against human MOLT4 cells after 48 hrs by SRB assay; assay type: functional; details: MOLT-4, 48 h; in short: as §5
# COLO 205 = experiment: Antitumor activity against human COLO205 cells implanted in mouse dosed qd for 4 days by formazan dye-based hollow fiber assay; assay type: functional, organism-based; in short: as §6
# OVCAR-5 = experiment: Antitumor activity against human OVCAR5 cells implanted in mouse dosed qd for 4 days by formazan dye-based hollow fiber assay; assay type: functional, organism-based; in short: as §6
# EKVX = experiment: Cytotoxicity against human EKVX cells after 48 hrs by SRB assay; assay type: functional; in short: as §4
# Malme-3M = experiment: Cytotoxicity against human MALME-3M cells after 48 hrs by SRB assay; assay type: functional; in short: as §5
# UACC-257 = experiment: Cytotoxicity against human UACC257 cells assessed as cell growth at 10 uM after 48 hrs by SRB assay; assay type: functional; details: UACC-257, 48 h, read-out: Activity; in short: as §3
compound,measurement,setting,value
CCc1ccc(-c2ccc(=O)n(-c3ccc(S(N)(=O)=O)cc3)n2)cc1,LC50,UACC-62,> 100 µM
same,GI50,UACC-62; read-out: GI50,0.724 µM
same,GI50,UACC-62; read-out: pGI50 (converted),0.724 µM
same,TGI,UACC-62; read-out: pTGI,> 100 µM
same,growth at 10 µM,NCI-H322M [1],115%
same,LC50,T47D [2],> 100 µM
same,GI50,T47D [2]; read-out: GI50,2.56 µM
same,GI50,T47D [2]; read-out: pGI50 (converted),2.57 µM
same,TGI,T47D [2]; read-out: pTGI,> 100 µM
same,growth at 10 µM,T47D [3],33.4%
same,LC50,DU-145,> 100 µM
same,GI50,DU-145; read-out: GI50,13.8 µM
same,GI50,DU-145; read-out: pGI50 (converted),13.8 µM
same,TGI,DU-145; read-out: pTGI,> 100 µM
same,LC50,HOP-62,70.8 µM
same,GI50,HOP-62; read-out: GI50,2.48 µM
same,GI50,HOP-62; read-out: pGI50 (converted),2.45 µM
same,TGI,HOP-62; read-out: pTGI (converted),22.4 µM
same,LC50,SF-268,> 100 µM
same,GI50,SF-268; read-out: GI50,4.25 µM
same,GI50,SF-268; read-out: pGI50 (converted),4.27 µM
same,TGI,SF-268; read-out: pTGI (converted),47.9 µM
same,growth at 10 µM,HT-29,11.8%
same,LC50,SF-539 [4],> 100 µM
same,GI50,SF-539 [4]; read-out: GI50,1.84 µM
same,GI50,SF-539 [4]; read-out: pGI50 (converted),1.82 µM
same,TGI,SF-539 [4]; read-out: pTGI (converted),22.9 µM
same,Activity,NCI-H23,inactive
same,LC50,HCC 2998,> 100 µM
same,GI50,HCC 2998; read-out: GI50,2.62 µM
same,GI50,HCC 2998; read-out: pGI50 (converted),2.63 µM
same,TGI,HCC 2998; read-out: pTGI,> 100 µM
same,growth at 10 µM,SK-OV-3,49.5%
same,LC50,SNB-19,> 100 µM
same,GI50,SNB-19; read-out: GI50,4.41 µM
same,GI50,SNB-19; read-out: pGI50 (converted),4.37 µM
same,TGI,SNB-19; read-out: pTGI (converted),36.3 µM
same,growth at 10 µM,SF-539 [5],43.6%
same,MTD at 336 h,[6],400 mg/kg
same,LC50,NCI-H322M [7],> 100 µM
same,GI50,NCI-H322M [7]; read-out: GI50,14.3 µM
same,GI50,NCI-H322M [7]; read-out: pGI50 (converted),14.1 µM
same,TGI,NCI-H322M [7]; read-out: pTGI (converted),100 µM
same,LC50,SF-295,75.9 µM
same,GI50,SF-295; read-out: GI50,0.554 µM
same,GI50,SF-295; read-out: pGI50 (converted),0.55 µM
same,TGI,SF-295; read-out: pTGI (converted),17.4 µM
same,LC50,MOLT-4,> 100 µM
same,GI50,MOLT-4; read-out: GI50,0.573 µM
same,GI50,MOLT-4; read-out: pGI50 (converted),0.575 µM
same,TGI,MOLT-4; read-out: pTGI,> 100 µM
same,Activity,COLO 205,inactive
same,Activity,OVCAR-5,inactive
same,LC50 (50% net cell death),EKVX,> 100 µM
same,GI50,EKVX; read-out: GI50,2.79 µM
same,GI50,EKVX; read-out: pGI50 (converted),2.82 µM
same,TGI,EKVX; read-out: pTGI,> 100 µM
same,LC50,Malme-3M,75.9 µM
same,GI50,Malme-3M; read-out: GI50,0.188 µM
same,GI50,Malme-3M; read-out: pGI50 (converted),0.186 µM
same,TGI,Malme-3M; read-out: pTGI (converted),16.2 µM
same,growth at 10 µM,UACC-257,22.3%
